Tested on: E. coli BW25113 ΔtolC growth inhibition, OD615
Assay: growth inhibitors of E. coli tolC mutant, dose response, strain BW25113 ΔtolC::kan (AID 617)
Outline: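 System – E. coli BW25113 ΔtolC::kan bacteria · Input – inoculum from 1:1000-diluted 1.5 h subculture · Buffer or medium – LB plus kanamycin · Compound – serial dilution series of compound · Timing – bacterial growth with compound for 20 h, 37 °C · Measured by – OD615 · Read-out basis – growth-inhibition IC50 from four-parameter logistic curve, bounds set to 0% and 100% · Benchmarks – chloramphenicol 30 µM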

| SMILES | IC50 [µM] |
| --- | --- |
| CCc1cc2cc(C(=O)N3CCN(Cc4ccccc4)CC3)sc2s1 | 10.3 |
| Cc1ccc(OCc2nc(C#N)c(N3CCN(Cc4ccccc4)CC3)o2)cc1 | 12.9 |
| Cc1nnc(SC(=O)N2c3ccccc3Sc3ccccc32)s1 | 14.6 |
| CC(C)N1CCC2(CC1)N=C(c1ccc3c(c1)OCO3)CC(c1cc(Cl)ccc1O)N2 (centres undefined) | 9.86 |
| CCOCCn1c(CN(Cc2ccccc2)Cc2ccccc2)nc2c1c(=O)n(C)c(=O)n2C | 13.2 |
| Cc1cc(C(=O)OCc2nc3ccccc3s2)c(C)o1 | 32.6 |
| CCSc1oc(-c2ccccc2)nc1S(=O)(=O)c1ccccc1 | 11.1 |
| COC(=O)c1ccc(Oc2nc(N3CCCCC3)nc(N3CCOCC3)n2)cc1 | 20.3 |
| CCOc1cc(/C=C(/C#N)c2ccc(F)cc2)ccc1OCc1ccc(C(=O)O)o1 | 4.4 |
| N#Cc1cn(CCOc2ccccc2F)c2ccccc12 | 16.1 |
| Oc1c(CN2CCCCC2)cc(Br)c2cccnc12 | 4.8 |
| COc1ccc2[nH]c3c(=O)n(CCCCC(=O)N4CCCC4)c(=S)[nH]c3c2c1 | 0.75 |
| c1ccc(CSc2nnc(-c3cccs3)n2Cc2ccco2)cc1 | 13.2 |
| COc1ccc(CNc2nc3c(c(=O)n(Cc4ccc(F)cc4)c(=O)n3C)n2C)cc1 | 22.5 |
| COc1ccc(S(=O)(=O)n2cnc3cc(C)c(C)cc32)cc1C | 13.6 |
| Cc1ccccc1OCCCCc1c(C)n[nH]c1C | 3.74 |
| CCc1nc(N2CCCCC2)c2oc3ccccc3c2n1 | 16.2 |
| O=C(CCSc1nc(-c2ccco2)cc(C(F)(F)F)n1)N1CCCc2ccccc21 | 9.2 |
| COc1ccc2c(c1)CCc1c(C(=O)N3CCc4ccccc4C3)noc1-2 | 5.76 |
| Oc1ccc(-c2[nH]ncc2-c2ccc(Cl)cc2)c(O)c1 | 11.1 |
| CCCCCn1c(CN2CCN(c3cccc(Cl)c3)CC2)nc2c1c(=O)n(C)c(=O)n2C | 15.2 |
| O=C(Nc1nc(SCc2ccc(F)cc2)ns1)c1ccco1 | 4.2 |
| Cc1cc(N2CCCCC2)nc(SCc2ccc(C#N)cc2)n1 | 12.1 |

| SMILES | IC50 [µM] |
| --- | --- |
| CCCCc1ccc(Nc2nc(CCC)cc(=O)[nH]2)cc1 | 14.9 |
| O=C(Nc1cccc(Cl)c1)N(CCCN1CCOCC1)Cc1ccccc1F | 7.19 |
| CCCc1ccc(Oc2cn[nH]c2-c2ccc(O)cc2O)cc1 | 0.24 |
| Cc1cc(Cl)ccc1OC(C)C(=O)Nc1ccccc1N1CCOCC1 (centres undefined) | 8.59 |
| CSc1nc2ccc(NS(=O)(=O)c3ccc(Cl)s3)cc2s1 | 0.72 |
| COc1ccc2nc(N3CCC(C)CC3)c(C#N)cc2c1 | 28.9 |
| CCn1cc(C(=O)NC2CCCCC2C)c(=O)c2ccc(C)nc21 (centres undefined) | 5.31 |
| O=C(COc1ccc(Cl)cc1)Nc1nnc(-c2ccc3c(c2)CCCC3)o1 | 0.25 |
| CCOC(=O)c1c(C)[nH]c(C)c1C(=O)Cn1nnc(-c2ccccc2C)n1 | 5.44 |
| O=C(Nc1cccc2cccnc12)c1ccc(Br)o1 | 10.6 |
| Cc1ccc2cc(CN(Cc3ccc(F)cc3)Cc3nnnn3C3CCCC3)c(=O)[nH]c2c1 | 12.8 |
| N#Cc1c(NC(=O)c2ccc(Cn3cc(Br)cn3)o2)sc2c1CCCCCC2 | 11.5 |
| Cc1cc(C(=O)OCc2nnc(-c3ccccc3)o2)c(C)n1-c1ccccc1 | 9.88 |
| Nc1nc(CN2CCN(c3cccc(Cl)c3)CC2)nc(N2CCCc3ccccc32)n1 | 4.27 |
| O=C(c1ccc(COc2ccccc2Cl)o1)N1CCN(c2ccccc2)CC1 | 8.64 |
| C=CCn1cc(C(=O)NCc2ccco2)c(=O)c2cc(S(=O)(=O)N3CCCCCC3)ccc21 | 16.1 |
| N#Cc1nc(COc2ccc(-c3ccccc3)cc2)oc1NCc1cccnc1 | 8.6 |
| CCOc1cccc(NC(=O)C2CC(=O)N(C)C(=Nc3cccc(F)c3)S2)c1 (centres undefined) | 15.1 |
| O=C(Nc1nc2ccccc2s1)C1CCCN1S(=O)(=O)c1ccc(Cl)cc1 (centres undefined) | 8.91 |
| Fc1cccc(Cl)c1Cn1nnc(-c2ccc3c(c2)OCO3)n1 | 20.3 |
| CCc1c(C(=O)Nc2ncn(Cc3cccc(C)c3)n2)csc1C | 29.1 |
| CCOC(=O)CCSc1nc2c(c(C(F)(F)F)c1C#N)CCC2 | 13.9 |
| COc1ccc(-c2nc3oc4cc(OC)ccc4c(=O)c3c(=O)n2Cc2ccco2)cc1 | 2.33 |

| SMILES | IC50 [µM] |
| --- | --- |
| O=C(CSc1nnc(Cc2ccccc2)n1Cc1ccco1)NC12CC3CC(CC(C3)C1)C2 | 61.8 |
| Cc1ccc(Cl)cc1N1CCN(C(=O)c2ccc(NS(=O)(=O)c3c(C)noc3C)cc2)CC1 | 29.4 |
| CC1Cc2cc(-c3csc(NC(=O)Cc4cccs4)n3)ccc2N1S(C)(=O)=O (centres undefined) | 15.3 |
| CCOC(=O)c1cc(C)n(S(=O)(=O)c2ccc(C)cc2)c1C | 12.4 |
| COc1ccc(NS(=O)(=O)c2cc(C)ccc2NC(=O)c2cc(C)oc2C)cc1 | 58.6 |
| COC(=O)CSc1nc(N2CCCCC2)c2c(c1C#N)CCCC2 | 12.6 |
| COc1ccc(C2CC(c3ccccc3)n3nc(NC(=O)c4cccs4)nc3N2)cc1 (centres undefined) | 8.18 |
| Cc1ccc(Cl)cc1NC(=O)CC(O)(C(F)(F)F)C(F)(F)F | 3.77 |
| CCOC(=O)C1CCN(c2ncnc3c2oc2ccc(Br)cc23)CC1 | 12.8 |
| CCn1c(SC)nnc1-c1sc2cc(Cl)ccc2c1Cl | 11.6 |
| CCOC(=O)c1sc(NC(=O)c2c(C)nn(Cc3ccccc3)c2C)cc1C | 9.35 |
| O=S(=O)(Nc1nc2ccccc2nc1NCc1ccco1)c1cccs1 | 8.75 |
| Cc1nnc(NC(=O)c2ccc(S(=O)(=O)N(C)Cc3ccccc3)cc2)o1 | 3.87 |
| Cc1cc(-c2nnc3n2N=C(c2ccc(-c4ccccc4)cc2)CS3)n[nH]1 | 9.55 |
| COc1ccc(C2(O)CC3CCC(C2)N3c2nc(C)cc(C)c2C#N)cc1 (centres undefined) | 24.6 |
| COc1cc(/C=C(/C#N)c2ccc(F)cc2)ccc1OCc1ccc(C(=O)O)o1 | 4.94 |
| Cc1nn(-c2nc3ccccc3[nH]2)c(N)c1-c1ccccc1 | 59.4 |
| COCc1cc(C)nc2sc3c(=O)oc(C)nc3c12 | 96.2 |
| c1ccc(Cn2nnnc2C(c2cccs2)N2CCCCCC2)cc1 (centres undefined) | 9.47 |
| CCCn1nnc(NC(=O)COc2ccc(C3CCCCC3)cc2)n1 | 9.4 |
| COC(=O)c1sccc1NC(=O)c1csc(C)c1 | 23.1 |
| COc1ccc(/C=N/n2c(SC)nnc2-c2ccccc2)cc1C | 16.5 |
| CCc1nc2ccccc2c(=O)n1NC(=O)c1c(O)c2ccccc2[nH]c1=O | 5.7 |

| SMILES | IC50 [µM] |
| --- | --- |
| COc1ccccc1-c1nnc(SC/C(O)=C(\C#N)c2nc3ccccc3[nH]2)n1C1CCCCC1 | 10.2 |
| CCOC(=O)c1cnc(-n2nc(C)cc2C)nc1Nc1ccc(N(C)C)cc1 | 13.7 |
| N#Cc1cn(Cc2ccccc2)c2ccccc12 | 15.3 |
| Cc1onc(-c2ccccc2)c1C(=O)Nc1sc2c(c1C#N)CCC2 | 10.1 |
| COc1ccc(C2c3sc(=O)[nH]c3SC3C4CCC(C4)C23)cc1 (centres undefined) | 10 |
| c1ccc(-c2cccc(-c3ccccn3)n2)nc1 | 19.4 |
| CC1(C)C(=O)OC(c2cc(Br)ccc2O)C(C)(C)C1=O (centres undefined) | 15.4 |
| COc1ccc(NC(=O)c2cc(-c3cc(C)cc(C)c3O)n[nH]2)cc1Cl | 1.95 |
| N#C/C(=C\c1ccco1)Sc1nc2ccccc2s1 | 8.6 |
| Cc1ccc2c3c1C1(C(=O)N3C(C)(C)CC2C)C(C#N)=C(N)Oc2cc(O)ccc21 (centres undefined) | 2.96 |
| CCC(=Nc1ccc(OC)cc1OC)c1c(O)n(C2CCCCC2)c(=O)[nH]c1=O | 4.85 |
| COc1ccc(Cn2nnnc2C(C(C)C)N2CCc3ccccc32)cc1 (centres undefined) | 12.7 |
| N#Cc1nc(COc2ccccc2F)oc1NCCc1ccccc1 | 16.7 |
| CN(C1CCCCC1)S(=O)(=O)c1ccc(NC(=O)c2ccc(Br)o2)cc1 | 10.6 |
| CCc1nc(N2CCCCC2C)c2oc3ccccc3c2n1 (centres undefined) | 13.6 |
| CCCOc1ccc(C2C(C(=O)c3ccc(C)o3)=C(O)C(=O)N2Cc2cccnc2)cc1 (centres undefined) | 36.1 |
| O=C(Nc1nnc(-c2ccccc2Cl)o1)c1ccc(S(=O)(=O)N2CCCCCC2)cc1 | 0.16 |
| CCc1cc(C(=O)Cc2ccc(F)cc2)c(O)cc1O | 7.76 |
| COc1ccc2nc(NC(=O)C3CCCN(S(=O)(=O)c4cccs4)C3)sc2c1 (centres undefined) | 26 |
| Brc1ccc(-c2nc(-c3ccccc3)no2)o1 | 30.1 |
| COc1ccc(OCC(O)CNc2ccc(Br)cc2)cc1 (centres undefined) | 12.7 |
| COc1ccc(-c2[nH]ncc2-c2cnn(-c3ccccc3)c2)c(O)c1 | 12.5 |
| COC(=O)c1[nH]c2ccccc2c1NC(=O)CN1CCN(c2cccc(OC)c2)C(C)C1 (centres undefined) | 18.6 |

| SMILES | IC50 [µM] |
| --- | --- |
| Cc1ccccc1Cn1nc(C)c(NC(=O)c2noc3c2CCc2ccccc2-3)c1C | 12.1 |
| COc1cccc(C2/C(=C(/O)c3ccc(C)cc3)C(=O)C(=O)N2Cc2ccco2)c1 (centres undefined) | 4.54 |
| Clc1ccc(Nc2nc(-c3cccs3)cs2)nc1 | 80.2 |
| O=C(Nc1ccc(Br)c(Cl)c1)c1ccco1 | 8.74 |
| O=C(c1cc(-c2ccccc2)on1)N1CCN(Cc2ccc3c(c2)OCO3)CC1 | 20.8 |
| CC(C)(C)C(=O)Cn1c(=N)n(Cc2ccccc2)c2ccccc21 | 17.2 |
| COc1ccccc1C(=O)Nc1nnc(-c2ccc3c(c2)CCCC3)o1 | 6.32 |
| CCn1cc(C(=O)OCC(=O)OC2CC(C)CCC2C(C)C)c(=O)c2ccc(C)nc21 (centres undefined) | 7.52 |
| Cc1cc(C)c(C#N)c(SCC(=O)OC2CCCCC2)n1 | 19.1 |
| CCN(CC)S(=O)(=O)c1ccc2[nH]cc(C(=O)NCCC3=CCCCC3)c(=O)c2c1 | 5.15 |
| C/C(CCc1oc2ccccc2c1-c1ccc(C)o1)=N/O | 14.2 |
| Cc1ccc(NC(=O)c2ccccc2O)cc1 | 16 |
| O=C(CSc1n[nH]c(-c2ccco2)n1)N1c2ccccc2Sc2ccccc21 | 9.51 |
| COc1ccc(-n2c(C)nc3c(cnn3-c3ccc(Cl)cc3)c2=O)cc1 | 20.9 |
| Cc1cccc(Nc2nc(-c3ccccn3)cs2)n1 | 0.68 |
| COC(=O)c1c(NC(=O)Cc2cccs2)sc2c1CCCC2 | 8.83 |
| COC(=O)c1[nH]c2ccc(C)cc2c1NS(=O)(=O)c1ccc(F)cc1 | 6.58 |
| Cc1cccc(OCCn2c(NC(=O)c3ccco3)nc3ccccc32)c1 | 11 |
| Brc1ccccc1Cn1c(-c2cncs2)nc2ccccc21 | 10.6 |
| Cc1noc(C)c1C(=O)Nc1sc(C)c(-c2ccccc2)c1C#N | 9.36 |
| COc1ccc(-c2noc(CN3CCC(Cc4ccccc4)CC3)n2)cc1 | 17.2 |
| CCSc1nnc(NC(=O)CSc2nccn2-c2cccc(C)c2C)s1 | 5.29 |

— PubChem BioAssay AID617 (SRMLSC, 2007)
